# Laboratory results reported in the RNAGym collection of RNA variant scans (doi:10.1126/science.aae0568).
# Variants at the floor of the assay were thinned out.
# B1: tRNA (parent)
# chain: GUUCCGUUGGCGUAAUGGUAACGCGUCUCCCUCCUAAGGAGAAGACUGCGGGUUCGAGUCCCGUACGGAACG
# Variants of: B1
# Experiment: yeast fitness relative to wild type (ratio to wild type); higher = fitter; tRNA-Arg(CCU), competitive growth, 37 C, YPD
# Outline: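 Variants of the tRNA-Arg(CCU) gene were chemically synthesised with a 3% per-site mutation rate across 69 sites and placed at the native genomic locus in Saccharomyces cerevisiae. Six parallel replicates of the pooled strains were competed in YPD at 37°C for 24 hours, and gene amplicons from the start and end populations were read by 100-nucleotide paired-end sequencing. Darwinian fitness relative to wild type was derived from changes in genotype frequencies. Genotypes required ≥ 100 starting reads, and estimates < 0.5 were set to 0.5.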
row,Variant,yeast fitness
1,GUUCUGUUGACGUAAUGGUAACGCGUCUCCCUCUUAAGGAGAAGACUGCGGGUUCGAGUCCCGUACGUUACG,0.505
2,GUUCUGUUAGCGAAAUGGUAACGCGUCUCCCUCCUCAGGAGAAGACUGCCGGUUCGAGUCCCGUACGGAACG,≤ 0.5
3,GUUCUGUUGGCGUAAUAGUGACGCGUCUCCCUCCUAAGGAGAAGACUGCGGGUUAGAGUCCCGUACAGAGCG,≤ 0.5
4,GUUCUGUUGGCCUAAUGGUAACGCGUCACCCUCCUAAGGAGAAGACUGCGGGUUCGAGUCCCGUACGGAACG,0.545
5,GUUCUCUUGGCGUAAUGGUAACGCGUCUCCCUCCUAAGAAGAAGUGUGCGGGUUCGCGUCCCGUACGGAACG,≤ 0.5
6,GUUCUGUUGGCGUAAUAGUAACGCGUCUCCCUCCUAAGGAGAAGAUUGCGGGUUCGAAUCCCAAACGGAACG,≤ 0.5
7,GUUCUGUUGCCGUAAUGGUAUUGCGUUUCCCCCCUAAGGAGAAGAUUGCGGGUUCGAGUCGCGUACGGAACG,≤ 0.5
8,GUUCUGUUGGCAUGAUGGUAACGCGUCUCCCUCCUAAGGAGAAGACUGCGGGUUCGUGUCCCGUACGGAACG,≤ 0.5
9,GUUCUGUUGACGUAAUGGUAACGCGUCUCCCUCCUAAGGAGAAGACUGCGGGUUCGAGUCCCGUACGCAACG,≤ 0.5
10,GUUCUGUUGCCGUAAUGGUAUUGUGUCUCCCCCCUAAGGAGAAGAUUGCGGGUUCGAGUCGCGUACGGAACG,≤ 0.5
11,GUUCUGUUGACGUAAUGGUAACGCGUCUCCCUCCUGAGGAGAACACUGCGGGUUCGAGUCCCGUACGGAACG,≤ 0.5
12,GUUCUGUUAGCGUAAUGGUAACGCGUCUCCCUCUUAAGGAGAAGAGUGUGGGUUCGAGUCCCGUACGGAACG,0.513
13,GUUCUGUUCGCGUACUGGUAACGCGUCUCCCUCCUAACGAGAAGACUGGGGGUUCGAGUCCCGUACGCAACG,≤ 0.5
14,GUUCUGUUGGCAUAAUGGUAAUGCGUCUCCCUUCUAAGGAGAAGACUGCGGGUUCGAGUCCCGUACGGAACG,≤ 0.5
15,GUUCUGUUGACGUAAUGGUAACGCGUGUCCCUCCUAAGGAGAAGACUGCGGGUUCGGGUCCCGUACGGAACG,0.541
16,GUUCUGUUAGCGUAAUGGUAACGCGUCUCCCUCCUAAGGAGAAGACUGCGGGUUCGAGUCUCGUACGGAACG,0.732
17,GUUCUGUUGGCGUAAUAGUAACGCGUCUUCCUCCUAAGGAGAAGACUGCGGCUUGGAGUCCCGUACGGUACG,≤ 0.5
18,GUUCUGUUAGCGUAAUGGUGACGCGUCUCCCUCCUAAGGAGAAGACUGCGGGUUCGAGUCCCGUACGGAACG,0.663
19,GUUCUCUUGGCGUAAUGGUAACGCGUCUCCCUCCUCAGGAGAAGACUCCGGGUUCGAGUCCUGUACGGAACG,0.546

row,Variant,yeast fitness
1,GUUCUGUUGGCAUAUUGGUAACGCGUCUCCCUCCUAAGGAGAAGACUGCGGGUUCGAGUCCCAUACGGAUCG,≤ 0.5
2,GUUCUGUUCGCGUAAUGGUAACGCGUCUCCCUCCUUAGGAGAAGACUGCGGGUUCGAGUGCCGUACGGAACG,≤ 0.5
3,GUUCUGUUAGCGUAAUGGUAACGCGUCUCCCUCAUAAGGAGAAGACUGCGGGUUCGAGUCCCGUACGGAACG,0.704
4,GUUCUGUUGGCAUAAUGGUAACGCGUCUCCCUCCUAAGGUGAAGGCUGCGGGUUCGAGUACCGUACGGAACG,≤ 0.5
5,GUUCUGUUAGCGUAAUGGUAACGCGUCUCCCUCCUAAGGAGAAGACUGCGGGUUCGAGUCCUGUACGGAACG,0.995
6,GUUCUGUUGGCGUAAUAGUAACGCGUCUUCCUCCUAAGGAGAAGACUGCGGCUUGGAGUCCCGUACGGAACG,≤ 0.5
7,GUUCUGUUGGCGUAAUAGUAACGCGUCUCCCUACUAAGGAGAAGACUGUGGGUUCGAGUCCCGUAUGGAACG,≤ 0.5
8,GUUCUGUUGCCGUAAUGGUAUUGCGUCUCCCCCCUAAGGAGAAGAUUGCGGGUUCGAGUCCCGUACGGAACG,≤ 0.5
9,GUUCUGUUGCCGUAAUGGUAACGCGUGCCCCUCCUAAGCAGAAGAGUGCGGGUUCGAGUCCCGUACGGAACG,0.606
10,GUUCUGUUGACGUAAUGGUAACGCGUCUCCCUCCUAAGGCGAAGACUGCAGGUUCGAGUCCCGUACGGAACG,≤ 0.5
11,GUUCUGUUGCCGUGAUGGUAACGCGUCUCCCUCCUAAGGAGAAGAGUGCGGGUUCGAGUCCUGUACGGAACG,0.593
12,GUUCUGUUGGCCUAAUGGUAACGCGUCUCCCUCCUAAGGCGAAGACUGCGGGUUCCAGUCCCGUACGGAACG,≤ 0.5
13,GUUCUGUUCGCGUAAUGGUAACGCGUCUCCCUCCUAAGGAGGAGACUGCGGGUUCGAGUCCCGUACGGAACG,0.626
14,GUUCUGUUAGCGUAAUGGUAGCGCGUCUCCCUCCUAAGGAGAAGACUGCGGGAUCGAGUCCCGUACGGAACG,≤ 0.5
15,GUUCUGUUGGCCUAAUGGAAACGCGUCUCCCUCCUAAGGAGAAGACUGCGGGUUCGAGUCCCGUACGGAACG,≤ 0.5
16,GUUCUGUUGCCGUAGUGGUAACGCGUCUGCCUCCUAAGGCGAUGACAGCGGGUUCGAGUACCGUACGGAACG,≤ 0.5
17,GUUCUGUUGGCAUAAUGGUAACGCGUCUCCCUCCUAAGGAGAAGACGGUGGGUUCGAGUCCCGUACGCAACG,≤ 0.5
18,GUUCUGUUGACGUAAUGGUAACGCGUCUCCCUCCUAAGGAGAAGACUGCGGGUUCGAGUCCCGUACGGGACG,≤ 0.5
